PKA-R1A activ – activators of PKA-R1A complex. PKA-R1A dissociation, Cy5-IP20 fluorescence polarization; scaled: DMSO 0%, 113 µM cGMP 100%. activation, % at 11.4 µM. 0.083% of 340,000 active. AID 504707;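 active means percent activation above the mean of all tested compounds plus 3 SD, cut at about 19% in these data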;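 further: higher means more PKAc released from R1A so a rise in polarization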
NR2E3 ag-1 – activates human NR2E3 receptor; Q9Y5X4; CHO-S Gal4-NCOR/VP16-NR2E3 two-hybrid, luciferase; inhibition of corepressor binding, % at 3.98 µM; 0.35% of 360,000 active;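 active means inhibition above the mean of all tested compounds plus 3 SD, cut at about 70% in these data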;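 further: higher means lower luciferase signal from less NR2E3 corepressor binding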
PKA-R2B activ – activators of human PKA-R2B complex; P22694+P31323; PKA-R2B holoenzyme dissociation, Cy5-IP20 fluorescence polarization; R2B truncated from residue 108, S112A mutant; 0% DMSO only, 100% 113 µM cGMP; activation, % at 11.4 µM; 0.079% of 340,000 active;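 active means activation above a cutoff set at the mean over all compounds plus 3 SD, cut at about 18% in these data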;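 further: higher means more holoenzyme dissociation and a rise in polarization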
Rev-erbA mod – modulators of human Rev-erb alpha DNA binding; P20393; Rev-erbα–FITC-DNA binding, fluorescence polarization, 90 min; activity, % at 10 µM; 0.79% of 370,000 active;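 active means activity above about 14%, limit read from the data; passing the limit was not always enough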
Target sequence (P20393 whole entry, looked up): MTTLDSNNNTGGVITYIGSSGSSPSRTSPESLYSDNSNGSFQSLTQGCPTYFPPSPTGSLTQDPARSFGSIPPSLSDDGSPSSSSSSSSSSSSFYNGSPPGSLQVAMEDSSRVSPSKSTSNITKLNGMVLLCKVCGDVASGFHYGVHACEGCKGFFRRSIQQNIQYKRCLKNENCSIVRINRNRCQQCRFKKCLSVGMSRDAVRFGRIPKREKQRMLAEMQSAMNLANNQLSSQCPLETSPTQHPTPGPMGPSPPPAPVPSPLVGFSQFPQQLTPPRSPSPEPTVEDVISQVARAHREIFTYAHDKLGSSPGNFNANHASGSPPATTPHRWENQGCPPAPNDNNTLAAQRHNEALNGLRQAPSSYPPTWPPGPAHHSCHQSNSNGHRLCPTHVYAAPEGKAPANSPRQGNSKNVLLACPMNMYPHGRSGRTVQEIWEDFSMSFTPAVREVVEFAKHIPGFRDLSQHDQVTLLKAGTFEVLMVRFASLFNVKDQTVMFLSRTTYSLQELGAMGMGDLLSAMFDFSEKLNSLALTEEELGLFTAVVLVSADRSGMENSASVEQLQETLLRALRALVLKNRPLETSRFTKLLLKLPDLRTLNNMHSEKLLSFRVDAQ
PG9 binder – PG9 antibody binding by small molecule; inhibition, % at 6.7 µM; AID 624416; 0.43% of 360,000 active; TR-FRET gp120-PG9 antibody binding; in the data active means inhibition above about 8.5%
NR2E3 ag-2 – NR2E3 (human) agonism | inhibition of corepressor binding, % at 4.78 µM | GST-NR2E3/biotin-RetCOR TR-FRET, 1536-well | Q9Y5X4 | 0.12% of 320,000 active;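 active means percent inhibition above the cutoff of mean plus 3 SD of all tested compounds, set per screening campaign, cut at about 20% in these data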
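system = GST-tagged NR2E3 plus biotinylated RetCOR corepressor | input = 1.35 nM GST-NR2E3 | also added = 7 nM biotin-RetCOR | schedule = 5 h incubation at 4 °C | measured by = TR-FRET with europium anti-GST and streptavidin-D2, 340 nm excitation | read-out = percent loss of FRET ratio relative to control wells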
NR2E3 ag confirm – NR2E3 agonism confirmed in two-hybrid assay; inhibition, % at 3.98 µM; CHO-S mammalian two-hybrid NR2E3-NCOR, luciferase luminescence; 51% of 2,300 active; shares compounds with NR2E3 ag-1;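 active means average inhibition above a cutoff equal to the mean inhibition of all tested compounds plus one SD, cut at about 70% in these data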
GAL4-VP16 luc – reduces GAL4-VP16 reporter signal in NR2E3 counterscreen; CHO-S GAL4-VP16 luciferase reporter, luminescence; shares compounds with NR2E3 ag-1; inhibition, % at 3.98 µM; 29% of 2,300 active;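 active means mean inhibition above a cutoff equal to the average over all tested compounds plus one standard deviation, cut at about 70% in these data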;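 further: luciferase from a UAS reporter driven by GAL4-VP16 transactivation; higher means less reporter light so more repression of VP16 activity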
Numbers stand for hits; - = inactive; . = no result given. Rows were chosen to be rich in hits. Some 1.6% of all compounds tested hit in one or more screens of this group.

SMILES | PKA-R1A activ | NR2E3 ag-1 | PKA-R2B activ | Rev-erbA mod | PG9 binder | NR2E3 ag-2 | NR2E3 ag confirm | GAL4-VP16 luc
Cc1ccc(CNC(=O)OC(C)(C)C)c(/C=C/S(=O)(=O)NCCc2ccccc2)c1 | . | . | . | - | . | . | . | .
COc1cc([C@@H]2c3cc4c(cc3C(O[C@@H]3O[C@@H]5CO[C@@H](c6cccs6)OC5[C@H](O)[C@H]3O)C3COC(=O)[C@@H]32)OCO4)cc(OC)c1O (some centres not stated) | . | . | . | - | . | . | . | .
CCc1ccc([C@@H]2CC=C(C(=O)O)[C@H](c3ccc(Cl)cc3)N2S(=O)(=O)c2ccc(C)cc2)cc1 | - | 76 | - | - | - | - | - | -
CC(=O)Nc1ccc(S(=O)(=O)Nc2onc(C)c2C)cc1 | . | . | . | - | . | . | . | .
O=C(NCc1ccccc1Cl)c1cc(C(=O)C2CC2)c[nH]1 | - | - | - | - | - | - | - | -
C=CCN1C(=O)S/C(=C/c2ccc(Sc3nc4ccccc4[nH]3)o2)C1=O | - | - | - | - | - | - | 81 | -
O=S(=O)(c1cc(F)ccc1F)N1CCN(c2ccccn2)CC1 | - | - | - | - | - | - | . | .
Nc1nc2ccc(Cl)cc2cc1C(=O)NCCc1c[nH]c2ccccc12 | . | 93.1 | . | . | . | . | 94.2 | 83.1
COc1ccc(NC(=O)Nc2cnccn2)c(OC)c1 | - | - | - | - | - | - | . | .
S=C1NCN(Cc2cccnc2)CN1 | . | - | . | - | - | - | . | .
O=S(=O)(/C=C/C=C/S(=O)(=O)c1ccccc1)c1ccccc1 | - | 84.7 | - | - | - | . | 79.6 | -
Cc1onc(-c2ccccc2)c1C(=O)Nc1ncc([N+](=O)[O-])s1 | - | 101.1 | - | - | - | - | 98.9 | 81.0
Cc1ccc([C@H]2C(C(=O)O)=CC[C@@H](c3ccc(C(C)C)cc3)N2S(=O)(=O)c2ccc(C)cc2)cc1 | - | 92 | - | - | - | . | - | -
O=C(CSc1nc2ccccc2o1)Nc1ccc(N2CCOCC2)cc1 | - | - | - | - | - | - | . | .
COc1ccc(-[n+]2c(C)cc(/C=C3\Sc4ccccc4N3C)cc2C)cc1 | - | 93 | - | - | - | - | 99 | 92
CCN1CCCCC(NC(=O)c2cc(OC)c(OC)c(OC)c2)C1=O (configuration not stated) | . | . | . | - | . | . | . | .
O=C(CCl)Nc1ccc(C(=O)NCC2COc3ccccc3O2)cc1 (configuration not stated) | . | . | . | - | . | . | . | .
Nc1nc2cc3c(cc2cc1C(=O)NCc1ccc(F)cc1)OCO3 | . | 88.1 | . | . | . | . | 93.5 | 72.4
O=C(Nc1ccc(Cl)cc1)c1cc2c(cc1O)[nH]c1ccccc12 | - | 100.7 | - | - | - | - | 99.1 | 89.8
O=C(N[C@H](C(=O)N1CCC[C@H]1C(=O)NCCc1ccccc1Cl)c1ccccc1)c1ccco1 | . | . | . | - | - | . | . | .
O=C1N[C@H](Cc2ccccc2)COC(=O)[C@H](Cc2ccc(F)cc2)CC/C=C/C[C@H]1CC(=O)N(CCO)Cc1ccccc1 | - | - | - | - | - | . | - | -
Fc1ccc(-c2cc(-c3nnc4sc(-c5cccs5)nn34)[nH]n2)cc1 | . | . | . | - | . | . | . | .
Cc1cc(N)n2ncc(-c3ccccc3)c2n1 | - | - | - | - | - | - | . | .
CC(C)OC(=O)CSc1nnc2c3ccccc3n(C)c2n1 | - | - | - | - | - | - | . | .
COc1ccc(CCNC(=O)c2nnn(-c3ccc4c(c3)OCCO4)c2N)cc1OC | - | - | - | . | - | - | - | -
SMILES | PKA-R1A activ | NR2E3 ag-1 | PKA-R2B activ | Rev-erbA mod | PG9 binder | NR2E3 ag-2 | NR2E3 ag confirm | GAL4-VP16 luc
COc1ccc(C=NNC(=S)NC23CC4CC(CC(C4)C2)C3)cc1OC | - | - | - | - | - | . | - | -
COc1cc(C(=O)NCCOc2cc(C)ccc2C(C)C)cc(OC)c1OC | - | - | - | - | - | - | - | -
Nc1nc2ccc(Cl)cc2cc1C(=O)NCc1ccc(Oc2ccccc2)cc1 | . | 95.0 | . | . | . | . | 94.3 | 82.0
COCC(=O)Oc1cc(-c2ccc(C)cc2C)c(OC(=O)COC)c(-c2ccc(C)cc2C)c1 | - | - | - | - | - | . | - | -
c1csc(CNc2ccc3c(c2)OCCO3)c1 | - | - | - | - | - | - | - | -
COc1cc(C(=O)NNC(=O)c2n[nH]c3ccccc23)cc(OC)c1OC | - | - | - | - | - | - | . | .
O=[N+]([O-])c1ccc2c(c1)ncn2CCc1ccccc1 | - | 76.1 | - | - | - | . | - | -
C/C(=N\NC(=S)NCCc1ccccc1)c1ccc(C)cc1 | - | - | - | - | - | - | - | -
Cc1ccc(S(=O)(=O)Nc2ccc3cc([N+](=O)[O-])ccc3c2[N+](=O)[O-])cc1 | - | 101 | - | - | - | . | 100 | 91
OCCN1CCN(Cc2cc(Cl)c3cccnc3c2O)CC1 | - | - | - | - | - | - | . | .
COc1cc(/C=N/NC(=O)NC23CC4CC(CC(C4)C2)C3)ccc1OCC(N)=O | - | - | - | - | - | - | . | .
COc1ccc(CNS(=O)(=O)/C=C/c2ccc(OC)cc2CNC(=O)OC(C)(C)C)cc1 | . | . | . | - | . | . | . | .
Cc1ccc(NC(=O)COc2ccc(N(C)C(=O)C(C)(C)C)cc2)cc1S(=O)(=O)N1CCCCC1 | - | - | - | - | - | . | - | -
CC1(C)S[C@@H]2C(NC(=O)[C@@H](N)c3ccc(O)cc3)C(=O)N2[C@H]1C(=O)O (some centres not stated) | . | . | . | - | . | . | . | .
CCCOc1ccc(C2C(C(=O)c3ccc(C)o3)=C(O)C(=O)N2Cc2cccnc2)cc1 (configuration not stated) | . | . | . | . | . | - | . | .
Oc1cccc(/C=N/Nc2cc(N3CCOCC3)nc(N3CCOCC3)n2)c1 | - | - | - | - | - | - | . | .
CC1(C)C2CC[C@]3(C)C(C(=O)C=C4[C@@H]5C[C@@](C)(C(=O)O)CC[C@]5(C)CC[C@]43C)[C@@]2(C)CC[C@@H]1OC(=O)CCC(=O)O (some centres not stated) | . | . | . | - | . | . | . | .
CCOC(=O)C1=Nc2ccccc2C1=[N+]=[N-] | - | 97 | - | - | - | - | - | 79
CC(C)(C)OC(=O)N1CCC(N[C@@H](Cc2ccccc2)C(=O)NCC(c2ccccc2)c2ccccc2)(C(=O)NC2CCCCC2)CC1 | . | . | . | - | . | . | . | .
CCCCn1c(=O)[nH]c(=O)c2c1nc(-c1ccc(OC(F)F)c(OC)c1)n2C | - | - | - | - | - | - | . | .
c1ccc(COc2ccc(-c3sc(Nc4ccccc4)n[n+]3-c3ccccc3)cc2)cc1 | . | . | . | . | . | - | . | .
CCCCOCCCNC(=O)C[C@H]1C(=O)N(Cc2ccc(OC)cc2)C2=CCCC[C@@]21C(=O)OCC | . | . | . | - | . | . | . | .
